# MT stabilizer: microtubule stabilizers in HeLa cells, primary screen, imaging, high-content imaging; % tubulin-high responders, % at 10 µM; HeLa tubulin immunostaining HCS, 24 h; share of cells brighter than vehicle mean+2SD; actives 0.83% (n = 200,000); AID 2205, 2009;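 active means plate Z-score above 3 for both tubulin-high and condensed-nucleus cell shares, with cell loss under 80%, at 10 µM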;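 further: anti alpha tubulin signal scored within the nucleus-defined area of each cell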
# STAT3 inh: IL-6 driven STAT3 reporter inhibitors, primary screen, U3A cells, luciferase, luminescence, MLSCN library. IL-6 STAT3-luciferase reporter; host cell line lacks STAT1. inhibition, % at 5.5 µM. actives 0.89% (n = 190,000);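 active means inhibition above the mean inhibition across all screened compounds plus 3 SD, cut at about 44% in these data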;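 further: 0% = DMSO only wells and 100% = 100 µM nifuroxazide control wells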
# STAT1 blocker: STAT1 signaling inhibitors, primary screen, cell-based, HTS, luciferase reporter; NIH 3T3 STAT1-luciferase reporter, IFN-gamma, luminescence; inhibition, % at 5.5 µM; actives 0.35% (n = 200,000); AID 920, 2007;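 active means inhibition above a set limit, the mean inhibition across all tested compounds plus 3 SD, cut at about 34% in these data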;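 further: 0% = IFN-gamma with DMSO and 100% = IFN-gamma with 300 µM nifuroxazide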
# STAT3 activator: IL-6 driven STAT3 reporter potentiators, primary screen, U3A cells, luciferase, luminescence, MLSCN library | IL-6 STAT3-luciferase reporter; 100% = signal with IL-6 EC80 alone | activation (% of control), % at 5.6 µM | actives 0.91% (n = 190,000);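 active means activation above the screen-wide mean of compound activation plus 3 SD, cut at about 130% in these data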;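 further: 0% = background luminescence of wells with medium and substrate only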
#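 Test system: human U3A cells carrying STAT3-luciferase construct; control set: IL-6-only wells as 100% reference; timing: compound pre-incubation 1 h before IL-6, then 6 h stimulation at 37 °C; also added: IL-6 stimulus at 33 ng/mL final; evaluation: % activation versus median of IL-6-stimulated wells; detection: reporter luminescence signal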
# bCat nuc transl: modulators of beta-catenin nuclear translocation, primary screen, imaging, HeLa cells, immunofluorescence, high-content; nuclear translocation activity, % at 5 µM; actives 0.3% (n = 190,000);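 active means nuclear translocation activity above 50% at 5 µM, with a well cell count of 50 or more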;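 further: per-cell ratio of nuclear to cytoplasmic median beta-catenin stain intensity; plate controls were DMSO negative control for no effect and GSK-3 inhibitor IX positive control for full effect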
#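 Technique: fluorescence imaging of beta-catenin antibody stain plus DAPI / Material: human HeLa cell line / Incubation: compound treatment 24 h, 37°C, 5% CO2 / Read-out basis: % activation of per-cell nuclear versus cytoplasmic median beta-catenin signal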
# Active calls of the source: *; x = no result shown. Shown are actives, neighbours in structure and some others; about 2.4% of the full set was active somewhere.
SMILES,MT stabilizer,STAT3 inh,STAT1 blocker,STAT3 activator,bCat nuc transl
COc1ccc(NC(=O)COC(=O)/C=C/c2ccccc2[N+](=O)[O-])cc1,2.8,-11.1,-0.1,111.8,-0.3
CCCCOc1ccc(CN(C)c2ncnc(N)n2)cc1,23.1*,-3.9,-0.4,107.0,27.2
O=c1[nH]c(=S)[nH]c2sccc12,2.4,5.8,0.6,100.9,3.2
CC(C)CNC(=S)N(Cc1ccco1)Cc1cc2cc3c(cc2[nH]c1=O)OCCO3,33.4*,-5.8,3.4,103.9,-1.1
Cc1ccc(-c2nc(CN(C)Cc3cccc4cnccc34)c(C)o2)s1,4.6,21.1,9.7,85.7,-0.7
Cn1cc(/C=C2/SC(=O)N(c3ccccc3)C2=O)c2ccccc21,3.3,-83.6,-36.4,172.3*,2.0
O=C(Cn1c(O)c(/C=C2\C=Nc3ccccc32)sc1=O)N1CCOCC1,3.0,-35.5,-6.2,134.2*,0.3
CCOC(=O)C(C)Sc1nc(-c2cccs2)ccc1C#N (stereo unspecified),43.7*,-9.4,3.1,112.2,0.7
CCN1CCC(CNCc2cn(-c3ccc(OC)cc3)nc2-c2ccccc2Cl)C1 (stereo unspecified),2.3,5.0,-10.7,99.4,-0.5
CCOc1ccc(C2Sc3ccccc3NC3=C2C(=O)OC3)cc1 (stereo unspecified),2.1,3.3,-7.1,100.2,0.9
Cc1ccc(-c2noc(-c3ccoc3C)n2)cc1,2.4,-43.1,-58.7,137.7*,0.5
Nc1c(C(=O)Nc2ccc(S(=O)(=O)N3CCCC3)cc2)sc2nc3ccc(OC(F)(F)F)cc3cc12,7.5,1.4,-9.6,98.1,0.1
O=C(O)CC/C(=C\c1ccccc1[N+](=O)[O-])c1nc2ccccc2s1,5.6,-8.5,-3.0,107.4,-3.1
O=c1c(Cl)c(N2CCCCC2)cnn1-c1nc2ccccc2[nH]1,4.9,103.1*,71.5*,12.7,-0.9
Cc1nc(NC(=O)CC(C)C)sc1-c1csc(Nc2ccc(Cl)cc2Cl)n1,2.7,-0.5,-8.8,104.7,6.0
CCCCCc1ccc(OCCC[n+]2ccccc2)c(CCCCC)c1,x,x,x,x,3.5
NC(=O)C(=O)N/N=C/c1c(F)c(F)c(F)c(F)c1F,2.1,2.4,5.7,98.6,-0.7
CCN(CC)CCCNC(=O)c1cc(-c2ccc(Cl)cc2)on1,5.6,10.7,0.8,95.3,-2.4
Cc1ccccc1OCC(=O)Nc1cccc(C(=O)O)c1,1.3,103.4*,96.5*,9.3,-2.6
CC(C)(C)c1ccc(Cn2c(=N)n(CC(O)c3ccco3)c3ccccc32)cc1 (stereo unspecified),9.5*,1.1,16.4,103.6,-1.4
Cc1ccc(Cl)cc1NC1=C/C(=N\S(=O)(=O)c2cccs2)c2ccccc2C1=O,32.8*,-28.0,-1.6,132.0,x
Cc1[nH]c2ccccc2c1Cc1n[nH]c(=S)n1C,2.3,-1.4,-8.4,104.3,-3.8
Cc1ccc(-c2csc3nc4c5ccccc5c(NCCCN(C)C)nn4c(=O)c23)cc1,76.9*,17.5,0.5,87.3,6.1
CC1=C(C(=O)Nc2ccc(C)cc2C)C(c2ccc(C)o2)NC(=S)N1 (stereo unspecified),2.8,-3.3,2.4,100.8,-2.0
O=c1[nH]c2ccccc2nc1/C=C(\O)c1cccs1,1.5,-84.2,-50.6,168.9*,1.4
SMILES,MT stabilizer,STAT3 inh,STAT1 blocker,STAT3 activator,bCat nuc transl
CCOC(=O)c1[nH]c(C)c(C(=O)Nc2ccccc2F)c1C,33.6*,6.7,-24.9,96.8,-0.2
CC1(C)COC(/C=C/c2ccc([N+](=O)[O-])cc2)=N1,17.6*,15.8,-11.0,89.9,31.5
CC(OC(=O)c1nc(-c2ccccc2)n(-c2ccccc2)n1)C(=O)Nc1cc(Cl)cc(Cl)c1 (stereo unspecified),5.3,-5.2,-3.6,100.1,-0.4
O=C(CSCc1c(F)cccc1Cl)Nc1ccccc1C(=O)N1CCOCC1,1.6,2.7,0.8,99.7,2.1
Cc1cccc(NC(=O)CN(C)S(=O)(=O)c2ccc(Cl)cc2)n1,4.2,1.9,-0.7,103.9,-4.2
COc1ccc(-c2[nH]ncc2N=Nc2cc(C)cc(C)c2)cc1,16.1*,4.0,-4.4,98.5,11.5
CC(=O)c1ccc(Nc2cc(C)nc3ccccc23)cc1,27.4*,16.5,-11.5,95.0,42.9
Cc1ccc(/C=N/Nc2ccc3ccccc3n2)o1,2.7,89.7*,73.0*,30.4,-0.2
Cc1cccc(C2c3[nH]c4ccccc4c3CCN2C(=O)CN2CCOC2=O)n1 (stereo unspecified),2.0,-37.4,5.3,134.1*,-0.9
Fc1ccc(Br)cc1C1C=C(c2cccnc2)Nc2ncnn21 (stereo unspecified),18.2*,3.9,-5.0,104.4,x
COc1ccc2c(c1)nc(NCCCO)n2Cc1ccccc1,x,x,x,x,1.4
CCC(=O)N1CCCc2cc(S(=O)(=O)N3CCN(c4ncccn4)CC3)ccc21,1.8,16.9,1.7,92.8,x
Brc1cccc(-c2n[nH]c(-c3ccccc3)n2)c1,2.9,-54.6,-41.7,151.9*,2.7
O=S(=O)(c1ccc2nc(SCc3ccc(Cl)cc3)[nH]c2c1)N1CCOCC1,2.5,-4.2,-2.6,101.3,-2.7
CCOC(=O)Cn1c(C)c(C#N)c2ccccc21,2.4,-0.4,5.2,105.5,-3.8
NNc1ccc2c(C(F)(F)F)cc(C(F)(F)F)nc2n1,2.0,-4.0,3.4,104.8,1.6
CC(C)(C)c1cc(C(=O)N2CCc3ccccc32)ccn1,2.0,-2.1,7.2,110.7,-0.8
Cc1ccc(C(=O)c2cc([N+](=O)[O-])ccc2N2CCN(C)CC2)cc1,40.8*,6.6,-13.5,98.2,70.6*
CCN(CC)CCn1c(NC(=O)c2ccc(Cl)cc2)nc2ccccc21,3.6,-41.5,-15.5,135.6*,x
CO/N=C/C(=N\Nc1ccc(C)cc1)C(=O)c1ccc(OC)cc1,53.0*,2.9,-1.3,101.4,x
Cc1c(CCOC(=O)c2cc([N+](=O)[O-])cc([N+](=O)[O-])c2)sc[n+]1CCCCS(=O)(=O)[O-],4.9,4.0,1.1,99.8,-0.8
CSc1nc2cc(C)nn2c(-c2ccccc2Cl)c1C#N,x,x,x,x,2.0
CC(C)N(CC(=O)Nc1ccc(Cl)cc1C(F)(F)F)C(=O)CCl,2.9,64.8*,45.6*,49.0,x
CCOC(=O)/C(C#N)=C/c1c[nH]c2ccccc12,4.1,-33.6,-20.5,128.7,-0.3
